Tests used:
CEF = experiment: Intrinsic cytotoxic activity for CEF; type: cell-based, chicken
[1] = tested on: Jun-induced oncogenic transformation in CEF; type: cell-based, chicken; details: CEF infected with avian sarcoma virus 17
[2] = tested on: Src-induced oncogenic transformation in CEF; type: cell-based, chicken; details: CEF infected with Prague strain of Rous sarcoma virus
Myc/Max dimerization = experiment: FRET assay for inhibition of Myc-Max dimerization; type: binding
[3] = tested on: Myc-induced oncogenic transformation in chicken embryo fibroblasts (CEF); type: cell-based; details: for IC95, inhibition of foci formation: Myc-induced foci in CEF; for inhibition of foci formation: at 20 μM; for inhibition of foci formation / EOT (efficiency of transformation, no inhibition = 1): Myc-induced, CEF; for EOT (efficiency of transformation, no inhibition = 1): tested at 20 μM
Summary of the method: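 Chicken embryo fibroblasts infected with the RCAS viral vector expressing transforming chicken cellular Myc. Test compound added at 20 μM. Cultures maintained for three weeks, then foci in each well counted manually by eye. Result expressed as efficiency of transformation (EOT), with no inhibition = 1. Active candidates re-tested in iterative rounds.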

SMILES	intrinsic cytotoxic activity for CEF (CEF)	inhibitory activity for foci formation induced by Jun [1]	inhibitory activity for foci formation induced by Src [2]	inhibition of Myc/Max dimerization (Myc/Max dimerization)	IC95, inhibition of foci formation [3]	inhibition of foci formation [3]	EOT (efficiency of transformation, no inhibition = 1) [3]
Cc1cc(C)c(S(=O)(=O)N[C@@H](CNC(=O)[C@@H]2CN(C(=O)CC3CCN(C(=O)OC(C)(C)C)CC3)C[C@H]2C(=O)O)C(=O)OC(C)(C)C)c(C)c1 [compound 3, mycmycin-1]	neither possess an intrinsic cytotoxic acitivity	failed to exhibit inhibitory activity	failed to exhibit inhibitory activity	most effective inhibition	20 µM	complete inhibition of foci formation	0.05
CNC(=O)[C@@H]1CN(C(=O)CCCCCNC(=O)OC(C)(C)C)C[C@H]1C(=O)NC[C@H](NS(=O)(=O)c1cc(Cl)sc1Cl)C(=O)OC(C)(C)C [compound 4, mycmycin-2]	neither possess an intrinsic cytotoxic acitivity	failed to exhibit inhibitory activity	failed to exhibit inhibitory activity	less effective inhibition	20 µM	complete inhibition of foci formation	0.05

— paper PMC2767179 (Bioorganic & medicinal chemistry letters, 2009)
